Active and inactive are the calls of the source. No cut-off for these calls is given here.
Tests used:
CHO-K1 = experiment: Displacement of [125I]-2-Iodomelatonin from human recombinant MT1 receptor expressed in CHO-K1 cells at 10 uM relative to control; format: cell-based
Procedure, shortened: (§1)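 Tested once at 10 μM in a commercial radioligand binding panel of 68 GPCRs, ion channels, kinases and transporters. Activity is given as displacement of each radioligand relative to control.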

[1] = target: Histamine H2 receptor (Homo sapiens) (UniProt P25021); experiment: Displacement of [125I]-Aminopotentidine from human recombinant histamine H2 receptor expressed in CHO-K1 cells at 10 uM relative to control; format: cell-based; procedure, shortened: as §1
[2] = target: B2 bradykinin receptor (Homo sapiens) (UniProt P30411); experiment: Displacement of [3H]-Bradykinin from human recombinant bradykinin B2 receptor expressed in rat Chem-1 cells at 10 uM relative to control; format: cell-based; procedure, shortened: as §1
[3] = target: Glutamate NMDA receptor (Rattus norvegicus) (UniProt P35439+Q00959+Q00960+Q00961+Q62645+Q8VHN2+Q9R1M7); experiment: Displacement of [3H]-CGP-39653 from NMDA receptor agonist binding site in rat cerebral cortex at 10 uM relative to control; format: tissue-based; procedure, shortened: as §1
[4] = target: Sodium-dependent serotonin transporter (Homo sapiens) (UniProt P31645); experiment: Displacement of [3H]-Paroxetine from human recombinant SERT expressed in HEK293 cells at 10 uM relative to control; format: cell-based
Rattus norvegicus [5] = organism: Rattus norvegicus; experiment: Displacement of [125I]-Triiodothyronine from thyroid hormone receptor in rat liver at 10 uM relative to control; procedure, shortened: as §1
Plasma = experiment: Tmax in CD-1 mouse plasma at 10 mg/kg, ip by LC-MS/MS analysis; format: ADME, organism-based; design: dose 10 mg/kg, route intraperitoneal; conditions: in vivo
Rattus norvegicus [6] = organism: Rattus norvegicus; experiment: Displacement of [3H]-Muscimol from central-type GABAA receptor muscimol binding site in cerebellum-less rat brain homogenate at 10 uM relative to control; format: tissue-based; procedure, shortened: as §1
[7] = target: Alpha-1B adrenergic receptor (Rattus norvegicus) (UniProt P15823); experiment: Displacement of [3H]-Prazosin from adrenergic alpha1B receptor in rat liver at 10 uM relative to control
[8] = target: Gamma-aminobutyric acid type B receptor subunit 1 (Homo sapiens) (UniProt Q9UBS5); experiment: Displacement of [3H]-CGP-54626 from human recombinant GABAB1A receptor expressed in CHO cells at 10 uM relative to control; format: cell-based; procedure, shortened: as §1
[9] = target: 5-hydroxytryptamine receptor 3A (Homo sapiens) (UniProt P46098); experiment: Displacement of [3H]-GR-65630 from human recombinant 5-HT3 receptor expressed in HEK293 cells at 10 uM relative to control; format: cell-based; procedure, shortened: as §1
[10] = target: Muscarinic acetylcholine receptor M3 (Homo sapiens) (UniProt P20309); experiment: Displacement of [3H]-N-Methylscopolamine from human recombinant muscarinic M3 receptor expressed in CHO-K1 cells at 10 uM relative to control; format: cell-based; procedure, shortened: as §1
[11] = target: Cysteinyl leukotriene receptor 1 (Homo sapiens) (UniProt Q9Y271); experiment: Displacement of [3H]-LTD4 from human recombinant leukotriene cysteinyl CysLT1 receptor expressed in CHO-K1 cells at 10 uM relative to control; format: cell-based; procedure, shortened: as §1
[12] = Cmax in CD-1 mouse brain at 10 mg/kg, ip by LC-MS/MS analysis; format: ADME, organism-based; design: dose 10 mg/kg, route intraperitoneal
[13] = target: Estrogen receptor (Homo sapiens) (UniProt P03372); experiment: Displacement of [3H]-Estradiol from human recombinant ERalpha receptor expressed in insect Sf9 cells at 10 uM relative to control; procedure, shortened: as §1
Brain = experiment: Tmax in CD-1 mouse brain at 10 mg/kg, ip by LC-MS/MS analysis; format: ADME, organism-based; design: dose 10 mg/kg, route intraperitoneal; conditions: in vivo
[14] = target: Delta-type opioid receptor (Homo sapiens) (UniProt P41143); experiment: Displacement of [3H]-Naltrindole from human recombinant delta opioid receptor expressed in HEK293 cells at 10 uM relative to control; format: cell-based; procedure, shortened: as §1
[15] = target: Metabotropic glutamate receptor 3 (Rattus norvegicus) (UniProt P31422); experiment: Allosteric modulation of rat mGlu3 receptor expressed in HEK293 cells coexpressing G protein-activated inward rectifier potassium channel assessed as effect on glutamate-induced thallium flux at 10 uM; format: cell-based
Chain of Metabotropic glutamate receptor 3 (Rattus norvegicus) (P31422 23-879 limits assumed): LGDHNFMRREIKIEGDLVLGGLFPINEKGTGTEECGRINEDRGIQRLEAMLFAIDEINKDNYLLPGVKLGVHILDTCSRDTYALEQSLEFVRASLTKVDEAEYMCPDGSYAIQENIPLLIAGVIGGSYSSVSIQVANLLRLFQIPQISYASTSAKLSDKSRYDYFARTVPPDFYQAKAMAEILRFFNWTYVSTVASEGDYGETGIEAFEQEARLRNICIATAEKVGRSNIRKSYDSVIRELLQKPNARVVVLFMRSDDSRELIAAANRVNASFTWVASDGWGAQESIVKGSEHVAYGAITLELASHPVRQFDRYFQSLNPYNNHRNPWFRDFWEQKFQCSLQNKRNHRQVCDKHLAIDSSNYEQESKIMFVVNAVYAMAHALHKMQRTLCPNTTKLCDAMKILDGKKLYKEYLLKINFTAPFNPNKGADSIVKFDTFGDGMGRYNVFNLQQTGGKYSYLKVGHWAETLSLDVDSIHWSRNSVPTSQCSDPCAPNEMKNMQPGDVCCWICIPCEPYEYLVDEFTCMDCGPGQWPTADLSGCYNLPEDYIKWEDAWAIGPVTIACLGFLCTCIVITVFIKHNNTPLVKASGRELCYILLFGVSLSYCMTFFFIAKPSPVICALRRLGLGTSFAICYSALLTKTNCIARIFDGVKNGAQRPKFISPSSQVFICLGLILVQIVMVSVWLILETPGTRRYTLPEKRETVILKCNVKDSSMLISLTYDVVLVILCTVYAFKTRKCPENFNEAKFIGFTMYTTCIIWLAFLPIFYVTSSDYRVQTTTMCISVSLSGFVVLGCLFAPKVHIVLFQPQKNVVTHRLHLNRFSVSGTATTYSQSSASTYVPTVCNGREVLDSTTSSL

Chain of 5-hydroxytryptamine receptor 3A (Homo sapiens) (P46098 whole entry): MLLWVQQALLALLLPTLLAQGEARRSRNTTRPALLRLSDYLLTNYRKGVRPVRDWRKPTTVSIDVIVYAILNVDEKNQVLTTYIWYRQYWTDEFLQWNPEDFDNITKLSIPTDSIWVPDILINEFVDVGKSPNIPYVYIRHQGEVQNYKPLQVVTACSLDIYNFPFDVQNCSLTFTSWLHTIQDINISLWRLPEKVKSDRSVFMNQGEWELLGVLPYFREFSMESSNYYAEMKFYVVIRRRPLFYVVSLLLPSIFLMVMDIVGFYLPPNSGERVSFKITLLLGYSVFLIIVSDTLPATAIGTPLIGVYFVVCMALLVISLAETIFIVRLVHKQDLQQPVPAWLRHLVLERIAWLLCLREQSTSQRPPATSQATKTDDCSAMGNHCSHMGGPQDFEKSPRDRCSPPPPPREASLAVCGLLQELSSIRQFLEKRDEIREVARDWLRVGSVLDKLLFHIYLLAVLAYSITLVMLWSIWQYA
Chain of B2 bradykinin receptor (Homo sapiens) (P30411 whole entry): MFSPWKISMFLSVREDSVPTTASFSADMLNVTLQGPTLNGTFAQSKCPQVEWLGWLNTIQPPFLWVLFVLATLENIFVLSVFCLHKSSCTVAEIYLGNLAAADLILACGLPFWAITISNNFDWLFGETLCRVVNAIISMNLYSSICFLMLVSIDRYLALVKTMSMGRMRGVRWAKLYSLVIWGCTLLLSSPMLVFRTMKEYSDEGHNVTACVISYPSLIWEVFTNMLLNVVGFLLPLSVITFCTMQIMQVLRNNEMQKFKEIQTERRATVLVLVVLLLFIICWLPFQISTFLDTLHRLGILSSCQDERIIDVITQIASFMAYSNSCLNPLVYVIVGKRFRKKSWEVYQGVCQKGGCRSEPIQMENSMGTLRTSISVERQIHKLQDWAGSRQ
Chain of Cysteinyl leukotriene receptor 1 (Homo sapiens) (Q9Y271 whole entry): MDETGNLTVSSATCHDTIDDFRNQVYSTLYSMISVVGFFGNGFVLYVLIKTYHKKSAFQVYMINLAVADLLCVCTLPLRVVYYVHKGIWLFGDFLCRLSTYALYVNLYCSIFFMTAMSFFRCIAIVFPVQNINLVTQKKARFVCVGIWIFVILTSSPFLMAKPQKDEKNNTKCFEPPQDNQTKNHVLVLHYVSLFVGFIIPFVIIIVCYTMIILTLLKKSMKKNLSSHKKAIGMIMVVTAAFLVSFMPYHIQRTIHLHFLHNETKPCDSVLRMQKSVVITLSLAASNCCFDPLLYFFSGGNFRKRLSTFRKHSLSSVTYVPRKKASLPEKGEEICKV
Chain of Histamine H2 receptor (Homo sapiens) (P25021 whole entry): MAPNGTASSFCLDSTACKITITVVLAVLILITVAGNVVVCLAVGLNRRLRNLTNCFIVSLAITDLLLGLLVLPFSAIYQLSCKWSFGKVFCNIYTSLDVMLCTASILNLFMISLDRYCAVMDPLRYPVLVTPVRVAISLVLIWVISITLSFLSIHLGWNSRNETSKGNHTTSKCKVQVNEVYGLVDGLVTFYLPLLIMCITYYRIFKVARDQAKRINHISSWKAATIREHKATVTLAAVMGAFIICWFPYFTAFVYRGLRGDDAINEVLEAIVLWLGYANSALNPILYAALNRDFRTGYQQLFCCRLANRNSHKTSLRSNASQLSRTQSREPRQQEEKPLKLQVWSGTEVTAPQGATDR
Chain of Estrogen receptor (Homo sapiens) (P03372 whole entry): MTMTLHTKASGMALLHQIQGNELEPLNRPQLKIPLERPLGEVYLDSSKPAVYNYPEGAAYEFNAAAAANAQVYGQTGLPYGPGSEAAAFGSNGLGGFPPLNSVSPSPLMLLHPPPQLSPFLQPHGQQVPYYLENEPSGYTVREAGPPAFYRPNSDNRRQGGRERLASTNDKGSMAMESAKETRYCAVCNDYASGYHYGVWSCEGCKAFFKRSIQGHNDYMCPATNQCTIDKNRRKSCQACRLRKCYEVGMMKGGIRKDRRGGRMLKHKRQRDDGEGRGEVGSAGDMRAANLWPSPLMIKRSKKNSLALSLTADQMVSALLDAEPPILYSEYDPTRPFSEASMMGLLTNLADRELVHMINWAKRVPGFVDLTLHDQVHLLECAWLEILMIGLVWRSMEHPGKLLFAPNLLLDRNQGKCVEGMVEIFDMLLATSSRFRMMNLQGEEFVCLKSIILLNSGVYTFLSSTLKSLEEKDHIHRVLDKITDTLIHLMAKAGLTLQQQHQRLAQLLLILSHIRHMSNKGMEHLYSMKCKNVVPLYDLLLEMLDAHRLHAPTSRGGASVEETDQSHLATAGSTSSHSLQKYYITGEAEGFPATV
Chain of Delta-type opioid receptor (Homo sapiens) (P41143 whole entry): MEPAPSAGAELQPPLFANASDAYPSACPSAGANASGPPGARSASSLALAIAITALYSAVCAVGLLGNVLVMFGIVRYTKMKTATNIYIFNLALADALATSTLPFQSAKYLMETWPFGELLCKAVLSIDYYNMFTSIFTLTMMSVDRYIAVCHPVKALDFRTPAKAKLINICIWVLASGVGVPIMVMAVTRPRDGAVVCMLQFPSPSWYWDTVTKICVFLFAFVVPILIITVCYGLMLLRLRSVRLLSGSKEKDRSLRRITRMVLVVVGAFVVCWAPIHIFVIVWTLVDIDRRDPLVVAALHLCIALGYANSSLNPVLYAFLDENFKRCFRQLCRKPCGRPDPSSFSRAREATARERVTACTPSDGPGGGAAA
Chain of Sodium-dependent serotonin transporter (Homo sapiens) (P31645 whole entry, looked up): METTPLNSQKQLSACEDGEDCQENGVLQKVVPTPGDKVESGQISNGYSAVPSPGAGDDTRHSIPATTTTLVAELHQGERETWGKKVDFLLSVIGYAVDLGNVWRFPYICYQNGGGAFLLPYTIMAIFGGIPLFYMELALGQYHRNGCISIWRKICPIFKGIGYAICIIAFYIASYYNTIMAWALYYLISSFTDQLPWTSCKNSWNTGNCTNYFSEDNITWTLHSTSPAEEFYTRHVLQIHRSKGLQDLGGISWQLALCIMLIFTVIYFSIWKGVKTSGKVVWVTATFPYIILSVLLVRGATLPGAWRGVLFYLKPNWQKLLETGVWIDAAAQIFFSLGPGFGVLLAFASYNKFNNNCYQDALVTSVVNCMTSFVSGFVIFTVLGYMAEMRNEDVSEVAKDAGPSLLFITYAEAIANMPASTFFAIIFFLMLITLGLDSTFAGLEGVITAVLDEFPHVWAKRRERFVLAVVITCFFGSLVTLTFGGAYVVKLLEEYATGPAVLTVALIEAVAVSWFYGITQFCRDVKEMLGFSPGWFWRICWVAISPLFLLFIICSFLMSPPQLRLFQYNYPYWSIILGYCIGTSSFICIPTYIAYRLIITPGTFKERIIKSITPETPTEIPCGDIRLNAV
Chain of Muscarinic acetylcholine receptor M3 (Homo sapiens) (P20309 whole entry, looked up): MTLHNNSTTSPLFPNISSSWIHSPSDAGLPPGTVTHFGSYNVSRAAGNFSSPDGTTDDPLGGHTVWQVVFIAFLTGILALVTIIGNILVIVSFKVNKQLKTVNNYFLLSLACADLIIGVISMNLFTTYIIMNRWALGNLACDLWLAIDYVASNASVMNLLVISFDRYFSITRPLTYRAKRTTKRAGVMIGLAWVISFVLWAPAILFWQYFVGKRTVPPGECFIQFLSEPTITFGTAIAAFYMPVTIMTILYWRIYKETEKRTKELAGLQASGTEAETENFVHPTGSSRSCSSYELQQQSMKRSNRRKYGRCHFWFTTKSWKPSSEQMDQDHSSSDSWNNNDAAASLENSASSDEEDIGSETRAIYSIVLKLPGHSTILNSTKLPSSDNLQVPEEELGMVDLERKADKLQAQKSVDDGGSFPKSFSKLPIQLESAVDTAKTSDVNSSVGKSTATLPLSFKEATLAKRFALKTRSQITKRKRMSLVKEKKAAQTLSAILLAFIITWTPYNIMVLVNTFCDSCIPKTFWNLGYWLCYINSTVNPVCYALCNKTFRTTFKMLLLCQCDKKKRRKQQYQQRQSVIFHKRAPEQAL

SMILES: Cc1csc(NC(=O)c2cc(F)cc(Oc3cncnc3)c2)n1
- inhibition (CHO-K1): > 35%
- inhibition [1]: > 35%
- inhibition [2]: > 35%
- inhibition [3]: > 35%
- inhibition [4]: > 35%
- inhibition (Rattus norvegicus [5]): > 35%
- Tmax (Plasma): 15 min
- inhibition (Rattus norvegicus [6]): > 35%
- inhibition [7]: > 35%
- inhibition [8]: > 35%
- inhibition [9]: > 35%
- inhibition [10]: > 35%
- inhibition [11]: > 35%
- Cmax [12]: 1350 ng/g
- inhibition [13]: > 35%
- Tmax (Brain): 15 min
- inhibition [14]: > 35%
- Activity [15]: inactive
